Tests used:
Vero = test: Cytotoxicity against African green monkey Vero cells at 10 uM; assay type: toxicity, cell-based; details: chlorocebus sabaeus
In short: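 Vero monolayers in 96-well plates, treated with compound at 10 μM in duplicate for 72 h during the phenotypic anti-ZIKV screen (0.1 MOI ZIKV FLR strain). An MTT assay optionally quantified viable cells.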

Zika virus [1] = test: (§1) Antiviral activity against ZIKV FLR infected in Vero cells assessed as inhibition of viral replication by measuring reduction in cytopathic effect at 10 uM preincubated with compounds for 2 hrs followed by replacement with fresh media containing compounds and measured after 48 hrs by MTT assay relative to control; assay type: functional; details: time 50 hrs
In short: (§2)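 Monolayers of 2 × 10^4 cells/well in DMEM with 2% FBS. Infected at 0.1 MOI together with compound for 2h. Wells washed with PBS, then fresh medium with compound added in duplicate and incubated 48h at 37 °C. Supernatant titred by end-point dilution: half-log dilutions on Vero monolayers in quadruplicate for 5–7 days, CPE by microscope then MTT. TCID50 compared with untreated; EC50 from dose-response fit of ≥2 independent experiments.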

Zika virus [2] = test: as §1, with “1” for “10”; assay type: functional; details: time 50 hrs; in short: as §2
Zika virus [3] = test: Antiviral activity against ZIKV FLR infected in Vero cells assessed as inhibition of viral replication by measuring reduction in cytopathic effect preincubated with compounds for 2 hrs followed by replacement with fresh media containing compounds and measured after 48 hrs by MTT assay; assay type: functional, organism-based; in short: as §2
Zika virus [4] = test: Antiviral activity against ZIKV FLR infected in Vero cells assessed as reduction in number of viral RNA copies by qRT-PCR analysis; assay type: functional, organism-based; details: dose 0.3-10 µM
In short: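 Viral RNA measured in cell supernatant after compound treatment. Copies/mL calculated from a standard curve.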

Zika virus [5] = test: Antiviral activity against ZIKV FLR infected in human U87 cells assessed as inhibition of viral replication pretreated with compounds for 2 hrs followed by replacement with fresh medium containing compound and measured after 48 hrs by MTT assay; assay type: functional, organism-based; details: U-87 MG; in short: as §2
Zika virus [6] = test: Antiviral activity against ZIKV FLR infected in mosquito C6/36 cells assessed as inhibition of viral replication pretreated with compounds for 2 hrs followed by replacement with fresh medium containing compound and measured after 48 hrs bt MTT assay; assay type: functional, organism-based; in short: as §2
U-87 MG = test: Cytotoxicity against human U87 cells assessed as reduction in cell viability; assay type: toxicity, cell-based; details: u-87mg atcc
dengue virus type 2 = test: Antiviral activity against Dengue virus serotype 2 K0049 infected in Vero cells assessed as inhibition of viral replication pretreated for 2 hrs followed by replacement with fresh medium containing compound and measured after 48 hrs by MTT assay; assay type: functional, organism-based; in short: as §2
Zika virus [7] = test: Antiviral activity against ZIKV FLR infected in Vero cells assessed as inhibition of viral replication by measuring log reduction in cytopathic effect at 1 uM preincubated with compounds for 2 hrs followed by replacement with fresh media containing compounds and measured after 48 hrs by MTT assay; assay type: functional; details: time 50 hrs; in short: as §2
Zika virus [8] = test: Antiviral activity against ZIKV FLR infected in Vero cells assessed as inhibition of viral replication by measuring log reduction in cytopathic effect at 10 uM preincubated with compounds for 2 hrs followed by replacement with fresh media containing compounds and measured after 48 hrs by MTT assay; assay type: functional; details: time 50 hrs; in short: as §2

With `COc1cc(/C=C/c2nc3ccc(N4CCN(C)CC4)cc3c(=O)n2-c2cccc(C(C)(C)C)c2)cc(OC)c1` the Activity (Vero) was “Toxic”.

`COc1cccc(/C=C/c2nc3ccc(-c4ccc(N(C)C)cc4)cc3c(=O)n2-c2cccc(C(C)(C)C)c2)n1` was tested, and the inhibition at 10 µM (Zika virus [1]) was 96.8%.

Work on `COc1cccc(/C=C/c2nc3ccc(N4CCCCC4)cc3c(=O)n2-c2cccc(C(F)(F)F)c2)n1` yielded an inhibition at 10 µM (Zika virus [1]) of 99%.

In the case of `CC(C)(C)c1ccc(-n2c(/C=C/c3cncnc3)nc3ccccc3c2=O)cc1`, the inhibition at 10 µM (Zika virus [1]) is reported as 0%.

In the case of `COc1cccc(/C=C/c2nc3ccc(N4CCN(C)CC4)cc3c(=O)n2-c2cccc(C(C)(C)C)c2)n1`, the Activity (Vero) is reported as “Toxic”.

Compound `COc1cccc(CCc2nc3ccc(N4CCOCC4)cc3c(=O)n2-c2cccc(C(C)(C)C)c2)n1` has an inhibition at 10 µM (Zika virus [1]) of 0%.

`COc1cccc(/C=C/c2nc3ccc(Cl)cc3c(=O)n2-c2cccc(C(C)(C)C)c2)n1` gave an inhibition at 10 µM (Zika virus [1]) of 0%.

With `CC(C)(C)c1cccc(-n2c(/C=C/c3ccc(C(F)(F)F)nc3)nc3ccc(N4CCCCC4)cc3c2=O)c1` the inhibition at 10 µM (Zika virus [1]) was 90%.

In the case of `CC(C)(C)c1cccc(-n2c(/C=C/c3ccccc3)nc3ccccc3c2=O)c1`, the inhibition at 10 µM (Zika virus [1]) is reported as 0%.

Work on `COc1cccc(/C=C/c2nc3ccc(N4CCC(N5CCOCC5)CC4)cc3c(=O)n2-c2cccc(C(C)(C)C)c2)n1` yielded an inhibition at 10 µM (Zika virus [1]) of 99.9% and an inhibition at 1 µM (Zika virus [2]) of 90%.

`COc1ccc2nc(/C=C/c3cccc(OC)n3)n(-c3cccc(C(C)(C)C)c3)c(=O)c2c1` showed an inhibition at 10 µM (Zika virus [1]) of 0%.

For `COc1cccc(/C=C/c2nc3ccc(N4CCCC4)cc3c(=O)n2-c2cccc(C(C)(C)C)c2)n1`, the inhibition at 10 µM (Zika virus [1]) was 68.4%.

`COc1cccc(/C=C/c2nc3ccc(OC)cc3c(=O)n2-c2cccc(C(C)(C)C)c2)c1` gave an inhibition at 10 µM (Zika virus [1]) of 0%.

With `CC(C)(C)c1cccc(-n2c(/C=C/c3ccc4ccccc4c3)nc3ccccc3c2=O)c1` the inhibition at 10 µM (Zika virus [1]) was 68.4%.

`COc1cccc(/C=C/c2nc3ccccc3c(=O)n2-c2cccc(C(C)(C)C)c2)n1` showed an inhibition at 10 µM (Zika virus [1]) of 0%.

Work on `COc1cccc(/C=C/c2nc3ccc(N4CCN(C(=O)OC(C)(C)C)CC4)cc3c(=O)n2-c2cccc(C(C)(C)C)c2)c1` yielded an inhibition at 10 µM (Zika virus [1]) of 99%.

`COc1cccc(/C=C/c2nc3ccc(N4CCOCC4)cc3c(=O)n2-c2cccc(C(F)(F)F)c2)n1` was tested, and the inhibition at 10 µM (Zika virus [1]) was 0%.

`COc1cccc(/C=C/c2nc3ccc(N4CCCCC4)cc3c(=O)n2-c2cccc(C(C)(C)C)c2)n1` showed an inhibition at 10 µM (Zika virus [1]) of 99.9%, an inhibition at 1 µM (Zika virus [2]) of 90% and an EC50 (Zika virus [3]) of 900 nM. The Activity (Zika virus [4]) was “Dose-Dependent Effect”, the EC50 (Zika virus [5]) was 820 nM and the EC50 (Zika virus [6]) was 750 nM. The CC50 (U-87 MG) was > 20000 nM and the EC50 (dengue virus type 2) was 160 nM.

`CCN(CC)c1ccc2nc(/C=C/c3cccc(OC)n3)n(-c3cccc(C(C)(C)C)c3)c(=O)c2c1` was tested, and the inhibition at 10 µM (Zika virus [1]) was 99.9%, the inhibition at 1 µM (Zika virus [2]) was 68.4% and the “log(activity)” value (Zika virus [7]) was 0.5. The “log(activity)” value (Zika virus [8]) was 3.

`Cc1ccccc1-n1c(/C=C/c2cccnc2)nc2ccccc2c1=O` showed an inhibition at 10 µM (Zika virus [1]) of 0%.

With `COc1ccccc1/C=C/c1nc2ccccc2c(=O)n1-c1cccc(C(C)(C)C)c1` the inhibition at 10 µM (Zika virus [1]) was 0%.

For `O=c1c2ccccc2nc(/C=C/c2cccnc2)n1-c1ccccc1`, the inhibition at 10 µM (Zika virus [1]) was 0%.

Compound `CC(C)(C)c1cccc(-n2c(/C=C/c3cccnc3)nc3ccccc3c2=O)c1` has an inhibition at 10 µM (Zika virus [1]) of 0%.

For `CC(C)(C)c1cccc(-n2c(/C=C/c3ccc(C(F)(F)F)cc3)nc3ccccc3c2=O)c1`, the inhibition at 10 µM (Zika virus [1]) was 90%.

`NCc1ccc(-c2ncc(OCC3CCNCC3)nc2-c2ccc(-c3ccoc3)cc2)cc1` showed an inhibition at 1 µM (Zika virus [2]) of 68%.

In the case of `COc1cccc(/C=C/c2nc3ccc(N4CCN(C(=O)OC(C)(C)C)CC4)cc3c(=O)n2-c2cccc(C(C)(C)C)c2)n1`, the inhibition at 10 µM (Zika virus [1]) is reported as 99%.

Compound `COc1cccc(/C=C/c2nc3ccc(N4CCOCC4)cc3c(=O)n2-c2cccc(C)c2)n1` has an inhibition at 10 µM (Zika virus [1]) of 90%.

`CC(C)(C)c1ccc(-n2c(/C=C/c3cncc(Br)c3)nc3ccccc3c2=O)cc1` was tested, and the inhibition at 10 µM (Zika virus [1]) was 0%.

In the case of `CC(C)(C)c1ccc(-n2c(/C=C/c3cccnc3)nc3ccccc3c2=O)cc1`, the inhibition at 10 µM (Zika virus [1]) is reported as 0%.

For `COc1cccc(/C=C/c2nc3ccc(N4CCCCC4)cc3c(=O)n2-c2cccc(C(C)(C)C)c2)c1`, the inhibition at 10 µM (Zika virus [1]) was 99.9% and the inhibition at 1 µM (Zika virus [2]) was 68.4%.

In the case of `COc1cccc(/C=C/c2nc3ccccc3c(=O)n2-c2cccc(C(C)(C)C)c2)c1`, the inhibition at 10 µM (Zika virus [1]) is reported as 0%.

Work on `COc1cccc(-n2c(/C=C/c3cccc(OC)n3)nc3ccc(N4CCC(N5CCOCC5)CC4)cc3c2=O)c1` yielded an inhibition at 10 µM (Zika virus [1]) of 99.9% and an inhibition at 1 µM (Zika virus [2]) of 68.4%.

`CC(C)(C)c1cccc(-n2c(/C=C/c3cncnc3)nc3ccccc3c2=O)c1` was tested, and the inhibition at 10 µM (Zika virus [1]) was 68.4%.

For `CC(C)(C)c1cccc(-n2c(/C=C/c3ccc(C(F)(F)F)nc3)nc3ccccc3c2=O)c1`, the inhibition at 10 µM (Zika virus [1]) was 90% and the “log(activity)” value (Zika virus [8]) was 0.5.

In the case of `COc1ncccc1/C=C/c1nc2ccccc2c(=O)n1-c1cccc(C(C)(C)C)c1`, the inhibition at 10 µM (Zika virus [1]) is reported as 68.4% and the “log(activity)” value (Zika virus [8]) is reported as 0.5.

In the case of `CCN(CC)CCCC(C)Nc1ccnc2cc(Cl)ccc12` (configuration not stated) [CHLOROQUINE], the inhibition at 10 µM (Zika virus [1]) is reported as 90%.

Compound `COc1cccc(/C=C/c2nc3ccc(N4CCC(N5CCOCC5)CC4)cc3c(=O)n2-c2cccc(C)c2)n1` has an inhibition at 10 µM (Zika virus [1]) of 99.9% and an inhibition at 1 µM (Zika virus [2]) of 0%.

With `COc1cccc(/C=C/c2nc3ccc(N4CCNCC4)cc3c(=O)n2-c2cccc(C(C)(C)C)c2)n1` the Activity (Vero) was “Toxic”.

For `COc1cccc(CCc2nc3ccc(N4CCCCC4)cc3c(=O)n2-c2cccc(C(C)(C)C)c2)n1`, the inhibition at 10 µM (Zika virus [1]) was 0%.

With `COc1cccc(-n2c(/C=C/c3cccc(OC)n3)nc3ccc(N4CCCCC4)cc3c2=O)c1` the inhibition at 10 µM (Zika virus [1]) was 99.9%, the inhibition at 1 µM (Zika virus [2]) was 90% and the EC50 (Zika virus [3]) was 210 nM. For the same compound, the EC50 (Zika virus [5]) was 690 nM, the EC50 (Zika virus [6]) was 770 nM and the CC50 (U-87 MG) was > 20000 nM. The EC50 (dengue virus type 2) was 560 nM.

Work on `COc1cccc(/C=C/c2nc3ccc(N4CCCCC4)cc3c(=O)n2-c2cccc(C)c2)n1` yielded an inhibition at 10 µM (Zika virus [1]) of 99.9% and an inhibition at 1 µM (Zika virus [2]) of 0%.

In the case of `COc1cccc(/C=C/c2nc3ccc(-c4ccc(N5CCCC5)cc4)cc3c(=O)n2-c2cccc(C(C)(C)C)c2)n1`, the inhibition at 10 µM (Zika virus [1]) is reported as 96.8%.

In the case of `COc1cccc(-c2ccc3nc(/C=C/c4cccc(OC)n4)n(-c4cccc(C(C)(C)C)c4)c(=O)c3c2)c1`, the inhibition at 10 µM (Zika virus [1]) is reported as 0%.

Compound `COc1cccc(/C=C/c2nc3ccc(N4CCC(N5CCOCC5)CC4)cc3c(=O)n2-c2cccc(C(F)(F)F)c2)n1` has an inhibition at 10 µM (Zika virus [1]) of 68.4%.

In the case of `CC(C)(C)c1cccc(-n2c(/C=C/c3ccncc3)nc3ccccc3c2=O)c1`, the inhibition at 10 µM (Zika virus [1]) is reported as 68.4%.

`COc1cccc(-n2c(/C=C/c3cccc(OC)n3)nc3ccc(N4CCOCC4)cc3c2=O)c1` showed an inhibition at 10 µM (Zika virus [1]) of 99%.

`COc1cccc(/C=C/c2nc3ccc(C4=CCOCC4)cc3c(=O)n2-c2cccc(C(C)(C)C)c2)n1` showed an inhibition at 10 µM (Zika virus [1]) of 96.8%.

For `COc1cccc(-n2c(/C=C/c3cccnc3)nc3ccccc3c2=O)c1`, the inhibition at 10 µM (Zika virus [1]) was 68.4% and the “log(activity)” value (Zika virus [8]) was 0.5.

For `CC(C)(C)c1cccc(-n2c(/C=C/c3ccncc3)nc3ccc(N4CCCCC4)cc3c2=O)c1`, the inhibition at 10 µM (Zika virus [1]) was 68.4%.

`COc1cccc(/C=C/c2nc3ccc(-c4ccncc4)cc3c(=O)n2-c2cccc(C(C)(C)C)c2)n1` showed an inhibition at 10 µM (Zika virus [1]) of 0%.

With `COc1cccc(/C=C/c2nc3ccc(-c4ccc(F)cc4)cc3c(=O)n2-c2cccc(C(C)(C)C)c2)n1` the inhibition at 10 µM (Zika virus [1]) was 99%.

Work on `CC(C)(C)c1cccc(-n2c(/C=C/c3ccc4ccccc4c3)nc3ccc(N4CCCCC4)cc3c2=O)c1` yielded an inhibition at 10 µM (Zika virus [1]) of 99.7%.

For `Cc1cccc(-n2c(/C=C/c3cccnc3)nc3ccccc3c2=O)c1`, the inhibition at 10 µM (Zika virus [1]) was 0%.

From ChEMBL document CHEMBL5360632, “Quinazolinone Compounds Have Potent Antiviral Activity against Zika and Dengue Virus” (J Med Chem, 2023)
